Assay results gathered from unrelated publications.
Protocols differ between the studies behind these lines. Converted amounts (≈) assume the structure as drawn.

| Structure (SMILES) | organism | assay | system | setting | measurement | value |
| --- | --- | --- | --- | --- | --- | --- |
| C[C@@H]1C[C@@H]([C@H](O)CC2CC(=O)NC(=O)C2)C(=O)[C@@H](C)C1 | Saccharomyces cerevisiae | microbial growth |  |  | MIC | 3 µM |
| CC(C)(C)C(=O)OCOP(=O)(COCCn1cnc2c(N)ncnc21)OCOC(=O)C(C)(C)C | Hepatitis B virus | viral replication, qPCR | HepG2.2.15 | 14 days | IC50 | 880 nM |
| C[C@H]1COCCN1c1nc(NCc2cccnc2C(F)(F)F)c2cccnc2n1 | Clostridioides difficile | microbial growth, broth dilution | 630 |  | MIC | 64 µg/mL |
| N#C[C@]1(CO)O[C@@H](n2cnc3c(=O)[nH]c(N)nc32)C[C@@H]1O | Hepatitis B virus | viral replication, qPCR | HepG2.2.15 | 14 days | IC50 | 0.5 nM |
| [O-][N+]1=C(c2ccc(Cl)cc2)C2=NCCN2c2ccccc21 | Fusobacterium nucleatum | microbial growth |  |  | MIC50 | ≤ 0.06 µg/mL |
| CN[C@H](CC(C)C)C(=O)N[C@H]1C(=O)N[C@@H](CC(N)=O)C(=O)N[C@H]2C(=O)N[C@H]3C(=O)N[C@H](C(=O)N[C@H](C(=O)O)c4cc(O)cc(O)c4-c4cc3ccc4O)[C@H](O)c3ccc(c(Cl)c3)Oc3cc2cc(c3O[C@@H]2O[C@H](CO)[C@@H](O)[C@H](O)[C@H]2O[C@H]2C[C@](C)(N)[C@H](O)[C@H](C)O2)Oc2ccc(cc2Cl)[C@H]1O | Clostridioides difficile | microbial growth, broth dilution |  | 24 h | MIC | 1 µg/mL |
| Cc1ncc([N+](=O)[O-])n1CCO | Clostridioides difficile | microbial growth |  |  | MIC50 | 0.25 µg/mL (≈ 1.46 µM) |
| CCN1CCN(C(=O)N[C@@H](C(=O)N[C@@H]2C(=O)N3C(C(=O)O)=C(CSc4nnnn4C)CS[C@H]23)c2ccc(O)cc2)C(=O)C1=O | Clostridioides difficile | microbial growth, broth dilution |  | 24 h | MIC | 100 µg/mL |
| O=[N+]([O-])c1ccc(C2=[N+]([O-])c3ccccc3N3CCN=C23)cc1 | Clostridioides difficile | microbial growth |  |  | MIC90 | ≤ 0.06 µg/mL |
| O=C1Cc2ccccc2C(=O)N1O | Hepatitis B virus | viral replication, inhibitor, qPCR | HepDES19 | 72 h | EC50 | 4200 nM |
| C=C1[C@H](CO)[C@@H](O)C[C@@H]1n1cnc2c(=O)[nH]c(N)nc21 | Hepatitis B virus | viral replication, qPCR | HepG2.2.15 | 14 days | IC50 | 3 nM |
| CC[C@H](C)C[C@H](C)CCCCCCCCC(=O)N[C@H]1C[C@@H](O)[C@@H](NCCN)NC(=O)[C@@H]2[C@@H](O)CCN2C(=O)[C@H]([C@H](O)CCN)NC(=O)[C@H]([C@H](O)[C@@H](O)c2ccc(O)cc2)NC(=O)[C@@H]2C[C@@H](O)CN2C(=O)[C@H]([C@@H](C)O)NC1=O | Saccharomyces cerevisiae | microbial growth, broth dilution | S288C |  | MIC | 0.25 µg/mL |
| CC(C)OC(=O)[C@H](C)N[P@](=O)(CO[C@H](C)Cn1cnc2c(N)ncnc21)Oc1ccccc1 | Hepatitis B virus | viral replication, inhibitor | HepG2.2.15 | 1 µM, 6 days | inhibition | ~65% |
| CC(C)OC(=O)OCOP(=O)(CO[C@H](C)Cn1cnc2c(N)ncnc21)OCOC(=O)OC(C)C | Hepatitis B virus | viral replication, qPCR | HepG2.2.15 | 14 days | IC50 | 200 nM |
| O=C(NCc1ccc2c(c1)OCO2)c1ccc(Br)cc1F | Saccharomyces cerevisiae | microbial growth | BY4743 | 72 h | MIC | > 200 µM |
